The values that follow come from publication PMC11220656 (JAC-Antimicrobial Resistance, 2024).

The test system of one assay is E. coli strain pb5. The conditions noted are these: strain pb5, respiratory; ref Basra et al. 15; cited from earlier work.
The subject of assay [1] is E. coli strain pb15. The conditions noted are these: strain pb15, blood; ref Basra et al. 15; cited from earlier work.
The test system of assay [2] is E. coli strain pb3. The conditions noted are these: strain pb3, urinary tract infection; ref Basra et al. 15; cited from earlier work.
Assay [3] has as its system E. coli strain pb3. Put plainly: Growth curve inhibition, clinical strain pb3. It is filed as cell-based, Escherichia coli. The conditions noted are these: for Effect on growth of pb3 (in words): AMP at 40 µM; for Concentration giving significant growth inhibition of pb3: 2-fold serial dilution 40 to 5 µM, triplicates, compared with WT peptide. In short, it runs like this:
(§1)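 Overnight E. coli clinical isolate cultures in Mueller–Hinton broth (150 rpm, 37°C) diluted 1:100 in MHB, with test peptide at 40 µM or in a 2-fold series from 40 to 5 µM, in triplicate. OD600 read every 30 min for 24 h with continuous shaking. Log-phase linear values were log2-transformed against time, slope taken as growth rate, normalized to a no-peptide control, and compared with wild-type peptide by Student's t test.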

Assay [4] relates to E. coli strain pb15. Put plainly: Growth curve inhibition, clinical strain pb15. It counts as cell-based, Escherichia coli. The conditions noted are these: for Effect on growth of pb15 (in words): AMP at 40 µM. The gist of the method:
as §1

Another assay deals with E. coli strain pb35. Put plainly: Growth curve inhibition, clinical strain pb35. The conditions noted are these: for Effect on growth of pb35 (in words): AMP at 40 µM. It is filed as cell-based, Escherichia coli. The gist of the method:
as §1

Assay [5] deals with clinically derived E. coli strains pb3, pb15 and pb35. Put plainly: Growth inhibition across the clinical strains pb3, pb15 and pb35. The conditions noted are these: AMP at 40 µM. It is filed as cell-based, Escherichia coli. The gist of the method:
as §1

Where [6] appears, read: 2-fold serial dilution 40 to 5 µM, triplicates, compared with WT peptide.

In the case of `CC(C)(O/N=C(\C(=O)N[C@@H]1C(=O)N2C(C(=O)[O-])=C(C[n+]3ccccc3)CS[C@H]12)c1csc(N)n1)C(=O)O` [CAZ, ceftazidime], the entries for the “CAZ MIC” value in the assay on E. coli strain pb5, in the assay on E. coli strain pb15 [1] and with E. coli strain pb3 [2] were 0.5 µg/mL, 128 µg/mL and 4 µg/mL, respectively.

For ILPWAWPWWPWRR [IndoK5A], the “Effect on growth of pb3 (in words)” value with E. coli strain pb3 [3] is “greater effect”. For the same compound, the “Effect on growth of pb15 (in words)” value in the assay with E. coli strain pb15 [4] was “reduced but still significant effect”. For the same compound, in the assay on E. coli strain pb35, the “Effect on growth of pb35 (in words)” value is given as “greater effect”.

As for ILPWCWPWWPWRR [IndoK5C], in the assay with E. coli strain pb3 [3], the “Effect on growth of pb3 (in words)” value was “greater effect”. For the same compound, the “Effect on growth of pb15 (in words)” value in the assay with E. coli strain pb15 [4] is “reduced but still significant effect”. For the same compound, the “Effect on growth of pb35 (in words)” value in the assay with E. coli strain pb35 is given as “greater effect”.

On to ILPWDWPWWPWRR [IndoK5D], for which the “Growth inhibition across all three clinical strains (in words)” value in assay [5] is on record as “equivalent response across all three strains”. Also, the “Concentration giving significant growth inhibition of pb3” value in the assay on E. coli strain pb3 [3] is 20 µM. Besides, in the assay on E. coli strain pb15 [4] (setting [6]), the “Concentration giving significant growth inhibition of pb15” value is reported as 10 µM.

With “ILPWKWPWWPWRR [indolicidin, reference compound]”, the “Dose-response of growth inhibition of pb3 (in words)” value in the assay with E. coli strain pb3 [3] (serial dilution 40 to 5 µM) is listed as “not inhibited across the concentrations tested”.

As to ILPWLWPWWPWRR [IndoK5L], the “Growth inhibition across all three clinical strains (in words)” value in assay [5] is “equivalent response across all three strains”. In addition, in the assay with E. coli strain pb3 [3], the “Concentration giving significant growth inhibition of pb3” value is on record as 20 µM. For the same compound, in the assay with E. coli strain pb35 (setting [6]), the “Concentration giving significant growth inhibition of pb35” value is 20 µM.
